Test results as given in PMC10392812 (Journal of the American Chemical Society, 2023).

Biological target: T1, EDC3 (Homo sapiens, UniProt Q96F86)
T1 sequence (Q96F86 1-508): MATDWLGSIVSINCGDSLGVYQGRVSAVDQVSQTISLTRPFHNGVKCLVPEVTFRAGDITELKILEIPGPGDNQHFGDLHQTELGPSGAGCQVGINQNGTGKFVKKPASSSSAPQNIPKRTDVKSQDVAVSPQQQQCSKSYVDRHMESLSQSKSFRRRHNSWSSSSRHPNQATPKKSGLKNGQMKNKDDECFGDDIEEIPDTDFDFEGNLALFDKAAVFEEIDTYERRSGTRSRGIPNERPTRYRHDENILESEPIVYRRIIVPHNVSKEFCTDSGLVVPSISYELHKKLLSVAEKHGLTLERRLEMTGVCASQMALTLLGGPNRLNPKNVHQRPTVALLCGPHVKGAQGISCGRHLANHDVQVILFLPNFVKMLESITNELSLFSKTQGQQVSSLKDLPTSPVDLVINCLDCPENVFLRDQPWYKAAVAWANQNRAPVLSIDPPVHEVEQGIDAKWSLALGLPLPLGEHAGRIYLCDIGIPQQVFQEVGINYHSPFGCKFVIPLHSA
Test: competitive gel-based ABPP in situ
Format: cell-based
Procedure, shortened: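 Recombinant EDC3-expressing HEK293T cells pretreated with test compound (0.1–100 µM, 2 h); lysed, and soluble proteomes labelled with HHS-465 Tyr/Lys-reactive sulfonyl-triazole probe (100 µM, 1 h, RT). CuAAC to rhodamine-azide, SDS-PAGE and in-gel fluorescence scanning. IC50 estimated from dose-dependent loss of EDC3 probe labelling; mean ± SEM, n = 3 biologically independent replicates.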

COc1ccc(S(=O)(=O)n2cc(CS(C)(=O)=O)nn2)cc1 [AHL-030]
IC50: ~6 µM
